Active and inactive are the calls of the source. The calls are words filed in the database; no cut-off is given here.
Tests used:
Leishmania major [1] = assay: Antileishmanial activity against promastigotes form of Leishmania major MRHO/IR/75/ER after 24 hrs by MTT assay; type: functional, organism-based
Outline: (§1)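 Log-phase promastigotes (2 × 10⁶/mL) were used, from a strain passaged in BALB/c mice. They were incubated with serial drug dilutions in phenol red-free RPMI 1640 with 10% FBS, 2 mM glutamine and antibiotics, pH ~7.2, at 25 °C for 24, 48 or 72 h. MTT (0.5 mg/mL) was then added for 4 h at 37 °C. Cells were pelleted and dissolved in DMSO, with absorbance read at 492 nm. Controls received medium plus DMSO. At least two independent experiments were run in triplicate. IC50 came from linear regression, as mean ± SD.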

Leishmania major [2] = assay: Antileishmanial activity against amastigotes form of Leishmania major MRHO/IR/75/ER infected in mouse peritoneal macrophage assessed as decrease in infectivity index after 24 hrs; type: functional, organism-based
Outline: (§2)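 Mouse peritoneal macrophages (1 × 10⁶/well) were grown on glass coverslips in RPMI 1640 with 10% heat-inactivated FBS, 2 mM glutamine, penicillin and streptomycin. Non-adherent cells were washed off after 1 h. Stationary-phase promastigotes (2 × 10⁶/well, 3 per macrophage) were added for 2 h at 37 °C under CO₂. Free parasites were washed away, then drug medium was added for 24 h. Cells were methanol-fixed and Giemsa-stained, with 100 cells counted per well. Infectivity index = % infected macrophages × mean parasites per infected cell. Two experiment sets were run.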

[3] = Cytotoxicity against mouse peritoneal macrophages after 24 hrs by MTT assay; type: cell-based, Peritoneal macrophage cell
Outline: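 Peritoneal macrophages were seeded at 2 × 10⁵ cells/well and allowed to adhere. Medium was then replaced with a range of compound concentrations for 24 h at 37 °C in humidified 5% CO₂. Viability was read by MTT colorimetry. Two independent experiments were run in triplicate, and CC50 was obtained by linear regression.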

Leishmania major [4] = assay: Antileishmanial activity against promastigotes form of Leishmania major MRHO/IR/75/ER after 72 hrs by MTT assay; type: functional, organism-based; outline: as §1
Leishmania major [5] = assay: Antileishmanial activity against promastigotes form of Leishmania major MRHO/IR/75/ER after 48 hrs by MTT assay; type: functional, organism-based; outline: as §1
[6] = Selectivity index, ratio of CC50 for mouse peritoneal macrophages to IC50 for promastigotes form of Leishmania major MRHO/IR/75/ER after 24 hrs by MTT assay; type: functional
Leishmania major [7] = assay: Antileishmanial activity against amastigotes form of Leishmania major MRHO/IR/75/ER infected in mouse peritoneal macrophage assessed as decrease in number of amastigotes per macrophage after 24 hrs; type: functional, organism-based; outline: as §2
Leishmania major [8] = assay: Antileishmanial activity against amastigotes form of Leishmania major MRHO/IR/75/ER infected in mouse peritoneal macrophage assessed as decrease in macrophage infectivity after 24 hrs; type: functional, organism-based; outline: as §2

SMILES | IC50 (Leishmania major [1]) | Activity (Leishmania major [2]) | CC50 at 24 h [3] | IC50 (Leishmania major [4]) | IC50 (Leishmania major [5]) | Ratio CC50/IC50 [6] | Activity (Leishmania major [7]) | Activity (Leishmania major [8])
Cl.N=C(NCc1ccccc1)c1ccc(N2CCN(c3nnc(-c4ccc([N+](=O)[O-])o4)s3)CC2)cc1 | 9 µM | Active | 546 µM | 0.4 µM | 1.9 µM | 60.77 | Active | Active
CCCCNC(=N)c1ccc(N2CCN(c3nnc(-c4ccc([N+](=O)[O-])o4)s3)CC2)cc1.Cl | 11 µM | – | 123 µM | 0.2 µM | 4 µM | 11.18 | – | –
Cl.N=C(N)c1ccc(N2CCN(c3nnc(-c4ccc([N+](=O)[O-])o4)s3)CC2)cc1 | 111 µM | – | 342 µM | 26 µM | 111 µM | 3.08 | – | –
N#Cc1ccc(N2CCN(c3nnc(-c4ccc([N+](=O)[O-])o4)s3)CC2)cc1 | 104 µM | Active | 159 µM | 32 µM | 86 µM | 1.53 | Active | Active
CCCNC(=N)c1ccc(N2CCN(c3nnc(-c4ccc([N+](=O)[O-])o4)s3)CC2)cc1.Cl | 10 µM | Active | 785 µM | 0.08 µM | 5 µM | 78.5 | Active | Active
CNC(=N)c1ccc(N2CCN(c3nnc(-c4ccc([N+](=O)[O-])o4)s3)CC2)cc1.Cl | 23 µM | Active | 223 µM | 21 µM | 22 µM | 9.69 | Active | Active
Cl.N=C(NCC1CCCO1)c1ccc(N2CCN(c3nnc(-c4ccc([N+](=O)[O-])o4)s3)CC2)cc1 (centres undefined) | 95 µM | – | 921 µM | 5 µM | 88 µM | 9.69 | – | –
CCC(C)NC(=N)c1ccc(N2CCN(c3nnc(-c4ccc([N+](=O)[O-])o4)s3)CC2)cc1.Cl (centres undefined) | 33 µM | Active | 770 µM | 13 µM | 18 µM | 23.33 | Active | Active
CCOC(=N)c1ccc(N2CCN(c3nnc(-c4ccc([N+](=O)[O-])o4)s3)CC2)cc1 | 48 µM | Active | – | 26 µM | 46 µM | – | Active | Active
COc1ccc(CNC(=N)c2ccc(N3CCN(c4nnc(-c5ccc([N+](=O)[O-])o5)s4)CC3)cc2)cc1.Cl | 80 µM | Active | 69 µM | 2 µM | 76 µM | 0.86 | Active | Active
CCNC(=N)c1ccc(N2CCN(c3nnc(-c4ccc([N+](=O)[O-])o4)s3)CC2)cc1.Cl | 33 µM | Active | 337 µM | 16 µM | 26 µM | 10.21 | Active | Active
Cl.N=C(c1ccc(N2CCN(c3nnc(-c4ccc([N+](=O)[O-])o4)s3)CC2)cc1)N1CCOCC1 | 93 µM | – | 55 µM | 4 µM | 88 µM | 0.59 | – | –
O=[N+]([O-])c1ccc(-c2nnc(N3CCN(c4ccc(C5=NCCCN5)cc4)CC3)s2)o1 | > 200 µM | – | – | – | – | – | – | –
O=[N+]([O-])c1ccc(-c2nnc(N3CCN(c4ccc(C5=NCCN5)cc4)CC3)s2)o1 | > 200 µM | – | – | – | – | – | – | –
